IC50, solubility and Ki data for six molecules are collected here from ChEMBL document CHEMBL4028872, “Structure-Activity Relationship, Pharmacological Characterization, and Molecular Modeling of Noncompetitive Inhibitors of the Betaine/γ-Aminobutyric Acid Transporter 1 (BGT1)” (J Med Chem, 2017).

≈ marks a conversion by molar mass, not a printed value. A value given as a limit tells only on which side of the number the result lay.

The target in data set [1] is T1, GABA transporter 3 (Mus musculus, UniProt P31649).
T1 sequence (P31649 whole entry): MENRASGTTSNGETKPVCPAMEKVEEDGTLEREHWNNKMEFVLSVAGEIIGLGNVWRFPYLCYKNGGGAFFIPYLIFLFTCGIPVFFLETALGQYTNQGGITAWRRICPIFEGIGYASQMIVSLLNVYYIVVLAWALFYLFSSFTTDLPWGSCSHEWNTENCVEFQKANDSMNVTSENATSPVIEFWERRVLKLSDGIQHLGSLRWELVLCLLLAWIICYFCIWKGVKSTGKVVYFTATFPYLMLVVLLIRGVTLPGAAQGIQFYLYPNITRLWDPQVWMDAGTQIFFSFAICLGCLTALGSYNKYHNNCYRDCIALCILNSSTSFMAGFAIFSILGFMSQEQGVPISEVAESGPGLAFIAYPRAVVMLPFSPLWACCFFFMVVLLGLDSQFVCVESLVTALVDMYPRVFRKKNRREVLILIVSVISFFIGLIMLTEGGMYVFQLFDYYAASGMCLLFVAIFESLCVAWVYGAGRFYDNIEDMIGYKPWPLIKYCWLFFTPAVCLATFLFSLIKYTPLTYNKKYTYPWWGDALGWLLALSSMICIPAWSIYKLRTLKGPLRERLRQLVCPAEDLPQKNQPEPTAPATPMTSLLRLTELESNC
Briefly: Inhibition of mouse GAT2 expressed in HEK293 cells assessed as reduction in [3H]GABA uptake after 3 mins by scintillation counting method. Type of data set: cell-based. The essentials:
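HEK293 cells stably expressing mouse GAT2 were kept under blasticidin-S (5 µg/mL) selection. Ice-cold washes preceded scintillation counting. IC50 came from a variable-slope sigmoidal fit.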

Data set [2] concerns the target T2, Sodium- and chloride-dependent GABA transporter 1 (Mus musculus, UniProt P31648). In words: Inhibition of mouse GAT1 expressed in HEK293 cells assessed as reduction in [3H]GABA uptake after 3 mins by scintillation counting method. Type of data set: cell-based. In outline: (§1)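 HEK293 lines stably expressing a single mouse GAT subtype, kept under blasticidin-S (5 µg/mL) selection. Cells were assayed about 24 h after plating with 30 nM [3H]GABA plus varying compound concentrations for 3 min at 37 °C in HBSS buffered with 20 mM HEPES (1 mM CaCl2, 1 mM MgCl2, pH 7.4). Cells were washed ice-cold and radioactivity counted. IC50 came from sigmoidal variable-slope fits.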

The target in data set [3] is T3, GABA transporter 2 (Mus musculus, UniProt P31651).
T3 sequence (P31651 whole entry): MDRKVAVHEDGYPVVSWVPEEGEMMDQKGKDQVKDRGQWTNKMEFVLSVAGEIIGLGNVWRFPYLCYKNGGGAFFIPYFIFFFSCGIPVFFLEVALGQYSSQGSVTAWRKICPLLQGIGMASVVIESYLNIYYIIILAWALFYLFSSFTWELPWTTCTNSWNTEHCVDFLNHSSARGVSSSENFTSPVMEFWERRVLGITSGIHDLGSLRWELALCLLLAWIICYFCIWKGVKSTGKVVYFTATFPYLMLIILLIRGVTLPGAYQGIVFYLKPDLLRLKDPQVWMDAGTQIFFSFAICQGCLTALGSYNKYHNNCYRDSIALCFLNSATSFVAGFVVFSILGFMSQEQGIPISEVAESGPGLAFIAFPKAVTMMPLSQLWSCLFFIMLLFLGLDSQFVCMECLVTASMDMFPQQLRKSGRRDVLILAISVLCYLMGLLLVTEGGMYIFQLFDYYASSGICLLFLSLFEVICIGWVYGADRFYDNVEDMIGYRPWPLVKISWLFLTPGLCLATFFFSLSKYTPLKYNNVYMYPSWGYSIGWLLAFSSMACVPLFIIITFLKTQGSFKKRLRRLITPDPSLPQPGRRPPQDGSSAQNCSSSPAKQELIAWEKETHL
Briefly: Inhibition of mouse BGT1 expressed in HEK293 cells assessed as reduction in [3H]GABA uptake after 3 mins by scintillation counting method. Type of data set: cell-based. In outline: as §1

Data set [4] in a line: Solubility of compound in pH 7.4 phosphate buffer after 24 hrs by HPLC-UV method. Type of data set: physicochemical.
Data set [5] concerns the target T2, Sodium- and chloride-dependent GABA transporter 1. Briefly: Inhibition of mouse GAT1 expressed in hamster BHK cells assessed as reduction in [3H]GABA uptake after 3 mins by scintillation counting method. The conditions noted are these: read-out: Ki(app). The data set is classed as cell-based.
In data set [6] the target is T3, GABA transporter 2. In words: Inhibition of mouse BGT1 expressed in hamster BHK cells assessed as reduction in [3H]GABA uptake after 3 mins by scintillation counting method. Type of data set: cell-based. The conditions noted are these: read-out: Ki(app).
Data set [7] addresses T1, GABA transporter 3. In words: Inhibition of mouse GAT2 expressed in hamster BHK cells assessed as reduction in [3H]GABA uptake after 3 mins by scintillation counting method. Type of data set: cell-based. The conditions noted are these: read-out: Ki(app).
Data set [8] has as its target Sodium- and chloride-dependent GABA transporter 3 (Homo sapiens, UniProt P48066, L314Q). Briefly: Inhibition of human GAT3 L314Q mutant expresses in tsA201 cells assessed as reduction in [3H]GABA uptake after 3 mins by scintillation counting method. Type of data set: cell-based. The essentials:
(§2)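 Site-directed mutant transporters transiently transfected (PolyFect) into tsA201 cells, plated and used about 24 h later. Cells were washed with HBSS containing 20 mM HEPES, 1 mM CaCl2 and 1 mM MgCl2, pH 7.4. Uptake of 30 nM [3H]GABA was run with varied inhibitor concentrations for 3 min at 37 °C, then three ice-cold washes and scintillation counting. IC50 was taken from variable-slope sigmoidal fits. Triplicates, at least three independent experiments.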

Data set [9] has as its target Sodium- and chloride-dependent GABA transporter 3 (Homo sapiens, UniProt P48066, S468Y). In words: Inhibition of human GAT3 S468Y mutant expresses in tsA201 cells assessed as reduction in [3H]GABA uptake after 3 mins by scintillation counting method. The data set is classed as cell-based. In outline:
as §2

Sequence of Sodium- and chloride-dependent GABA transporter 3 (Homo sapiens, UniProt P48066, S468Y) (P48066 whole entry S468Y): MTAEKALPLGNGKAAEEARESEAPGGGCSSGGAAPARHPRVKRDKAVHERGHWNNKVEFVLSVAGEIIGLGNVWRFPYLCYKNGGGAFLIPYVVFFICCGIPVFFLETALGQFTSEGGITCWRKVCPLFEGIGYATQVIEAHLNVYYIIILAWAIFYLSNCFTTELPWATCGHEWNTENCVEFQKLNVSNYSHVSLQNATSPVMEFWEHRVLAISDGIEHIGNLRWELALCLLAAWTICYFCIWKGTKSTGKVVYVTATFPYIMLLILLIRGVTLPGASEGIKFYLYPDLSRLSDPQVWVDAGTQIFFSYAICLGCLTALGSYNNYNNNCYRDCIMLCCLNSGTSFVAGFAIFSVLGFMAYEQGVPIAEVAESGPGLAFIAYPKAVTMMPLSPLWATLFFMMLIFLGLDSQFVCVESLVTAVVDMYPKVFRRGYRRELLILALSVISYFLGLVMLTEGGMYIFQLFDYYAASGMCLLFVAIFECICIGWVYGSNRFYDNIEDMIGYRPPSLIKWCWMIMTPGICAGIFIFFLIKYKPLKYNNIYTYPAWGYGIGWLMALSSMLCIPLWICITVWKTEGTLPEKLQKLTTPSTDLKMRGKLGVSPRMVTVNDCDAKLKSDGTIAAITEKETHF
Sequence of Sodium- and chloride-dependent GABA transporter 3 (Homo sapiens, UniProt P48066, L314Q) (P48066 whole entry L314Q): as the sequence (P48066 whole entry S468Y) above, with L314Q, Y468S counted along it

As usually defined, the IC50 is the midpoint of a concentration-inhibition curve. As usually defined, the solubility is how much of the substance goes into solution per volume. The low end stands for a poorly soluble substance, the high end for a readily soluble substance. `O=C(NC1CCN(Cc2cccc(C(F)(F)F)c2)CC1)c1ccc(Cl)cc1Cl`: the IC50 in data set [1] is above 1000 µM; in data set [2] it was above 1000 µM; in [3] (read-out: IC50), 51 µM. In data set [4], the solubility at 24 h was determined as 3 µg/mL (≈ 6.96 µM).

On to `CCOc1cccc(CN2CCC(NC(=O)c3ccc(Cl)nc3Cl)CC2)c1`, for which the IC50 was above 300 µM in data set [1], above 300 µM in data set [2], 111 µM in data set [3] and 111 µM in [3] (read-out: IC50). Besides, the concentration in solution in [4] (solubility at 24 h) was 130 µg/mL (≈ 318 µM).

Consider `COc1cccc(CN2CCC(NC(=O)c3ccc(Cl)nc3Cl)CC2)c1`, for which the IC50 in data set [1] was above 300 µM; in data set [2], above 300 µM; in data set [3] (read-out: IC50) it was 115 µM. The molecule also returned a solubility at 24 h in data set [4] of 240 µg/mL (≈ 609 µM).

`COc1ccccc1C1(O)CCN(CCCn2c3ccccc3c3ccccc32)CC1`: the figures for the Ki in data set [5], in data set [6] and in data set [7] were 19 µM, 1.4 µM and 41 µM, respectively.

For `NCCCC(=O)O` [GAMMA-AMINOBUTYRIC ACID], the IC50 came to 4 µM in data set [8] and 1 µM in data set [9].

As for `O=C(NC1CCN(Cc2ccccc2)CC1)c1c(Cl)cc(Cl)cc1Cl`, the results for the IC50 in data set [1], in [2] and in data set [3] (read-out: IC50) were 1700 µM, above 1000 µM and 11 µM, respectively. Further, the solubility at 24 h in data set [4] is 40 µg/mL (≈ 101 µM).
